{"source": "ChEMBL document CHEMBL2311390", "about": "“Synthesis and preliminary evaluation of pharmacological properties of some piperazine derivatives of xanthone” (Bioorg Med Chem, 2013)", "key": {"Rattus norvegicus [1]": {"test_system": "Rattus norvegicus", "experiment": "Antiarrhythmic activity in iv dosed Wistar rat adrenaline-induced arrhythmia model assessed as reduction of heart-rhythm disturbance administered 15 mins adrenaline-challenge", "assay_type": "functional", "conditions": "0.25 h", "outline": "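Anaesthetised male Wistar rats (thiopental 75 mg/kg ip). Test compound iv at 1 mL/kg, given 15 min before adrenaline 20 µg/kg iv. Activity means no premature beats and inhibition of arrhythmia, judged against a control group. There were three dose groups of six rats. ED50 with confidence limits was calculated by the Litchfield–Wilcoxon method.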"}, "Rattus norvegicus [2]": {"test_system": "Rattus norvegicus", "experiment": "Cardiotoxicity in Wistar rat assessed as hear beats per min at 2.5 mg/kg, iv after 15 mins by ECG analysis", "assay_type": "toxicity, organism-based", "parameters": "dose 2.5 mg/kg, route intravenous", "conditions": "in vivo, 0.25 h", "outline": "(§1)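 Male normotensive Wistar rats (170–350 g, groups of six) were anaesthetised. Compound was given iv at 1 mL/kg. ECG was recorded just before dosing and at 1, 5 and 15 min after, and PQ, QRS and QT intervals and heart rate were read. Groups were compared by one-way ANOVA.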"}, "Rattus norvegicus [3]": {"test_system": "Rattus norvegicus", "experiment": "Cardiotoxicity in Wistar rat assessed as QT interval at 2.5 mg/kg, iv after 15 mins by ECG analysis", "assay_type": "toxicity, organism-based", "parameters": "dose 2.5 mg/kg, route intravenous", "conditions": "in vivo, 0.25 h", "outline": "as §1"}, "Rattus norvegicus [4]": {"test_system": "Rattus norvegicus", "experiment": "Cardiotoxicity in Wistar rat assessed as QRS interval at 2.5 mg/kg, iv after 15 mins by ECG analysis", "assay_type": "toxicity, organism-based", "parameters": "dose 2.5 mg/kg, route intravenous", "conditions": "in vivo, 0.25 h", "outline": "as §1"}, "Rattus norvegicus [5]": {"test_system": "Rattus norvegicus", "experiment": "Cardiotoxicity in Wistar rat assessed as PQ interval at 2.5 mg/kg, iv after 15 mins by ECG analysis", "assay_type": "toxicity, organism-based", "parameters": "dose 2.5 mg/kg, route intravenous", "conditions": "in vivo, 0.25 h", "outline": "as §1"}, "Rattus norvegicus [6]": {"test_system": "Rattus norvegicus", "experiment": "Cardiotoxicity in Wistar rat assessed as hear beats per min at 2.5 mg/kg, iv after 10 mins by ECG analysis", "assay_type": "toxicity, organism-based", "parameters": "dose 2.5 mg/kg, route intravenous", "conditions": "in vivo"}, "Rattus norvegicus [7]": {"test_system": "Rattus norvegicus", "experiment": "Cardiotoxicity in Wistar rat assessed as QT interval at 2.5 mg/kg, iv after 10 mins by ECG analysis", "assay_type": "toxicity, organism-based", "parameters": "dose 2.5 mg/kg, route intravenous", "conditions": "in vivo"}, "Rattus norvegicus [8]": {"test_system": "Rattus norvegicus", "experiment": "Cardiotoxicity in Wistar rat assessed as QRS interval at 2.5 mg/kg, iv after 10 mins by ECG analysis", "assay_type": "toxicity, organism-based", "parameters": "dose 2.5 mg/kg, route intravenous", "conditions": "in vivo"}, "Rattus norvegicus [9]": {"test_system": "Rattus norvegicus", "experiment": "Cardiotoxicity in Wistar rat assessed as PQ interval at 2.5 mg/kg, iv after 10 mins by ECG analysis", "assay_type": "toxicity, organism-based", "parameters": "dose 2.5 mg/kg, route intravenous", "conditions": "in vivo"}, "Rattus norvegicus [10]": {"test_system": "Rattus norvegicus", "experiment": "Cardiotoxicity in Wistar rat assessed as hear beats per min at 2.5 mg/kg, iv after 5 mins by ECG analysis", "assay_type": "toxicity, organism-based", "parameters": "dose 2.5 mg/kg, route intravenous", "conditions": "in vivo", "outline": "as §1"}, "Rattus norvegicus [11]": {"test_system": "Rattus norvegicus", "experiment": "Cardiotoxicity in Wistar rat assessed as QT interval at 2.5 mg/kg, iv after 5 mins by ECG analysis", "assay_type": "toxicity, organism-based", "parameters": "dose 2.5 mg/kg, route intravenous", "conditions": "in vivo", "outline": "as §1"}, "Rattus norvegicus [12]": {"test_system": "Rattus norvegicus", "experiment": "Cardiotoxicity in Wistar rat assessed as QRS interval at 2.5 mg/kg, iv after 5 mins by ECG analysis", "assay_type": "toxicity, organism-based", "parameters": "dose 2.5 mg/kg, route intravenous", "conditions": "in vivo", "outline": "as §1"}, "Rattus norvegicus [13]": {"test_system": "Rattus norvegicus", "experiment": "Cardiotoxicity in Wistar rat assessed as PQ interval at 2.5 mg/kg, iv after 5 mins by ECG analysis", "assay_type": "toxicity, organism-based", "parameters": "dose 2.5 mg/kg, route intravenous", "conditions": "in vivo", "outline": "as §1"}, "[14]": {"experiment": "Displacement of [3H]CGP-12177 from beta1-adrenergic receptor in rat cerebral cortex by liquid scintillation counting", "assay_type": "tissue-based", "outline": "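Rat cerebral cortex was homogenised in ice-cold 50 mM Tris-HCl pH 7.6 and spun at 20,000 g for 20 min at 0–4 °C, then washed once. Radioligands: [3H]prazosin 0.2 nM for α1, [3H]clonidine 2 nM for α2, [3H]CGP-12177 0.2 nM for β1. Test compounds were run at 7–8 concentrations from 10^-11 to 10^-4 M. Nonspecific binding was defined with phentolamine (α1), clonidine (α2) or propranolol (β1). Counting was by liquid scintillation, in duplicate. Ki was derived by Cheng–Prusoff from 2–3 experiments.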"}, "Rattus norvegicus [15]": {"test_system": "Rattus norvegicus", "experiment": "Hypotensive activity in normotensive Wistar rat assessed as reduction of diastolic blood pressure at 0.625 mg/kg, iv after 30 mins", "assay_type": "functional, Artery", "outline": "(§2)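 Male normotensive Wistar rats were anaesthetised with thiopental 75 mg/kg ip. The right carotid artery was cannulated with heparinised saline for pressure recording. After 5 min of stabilisation, compound was injected into the tail vein at 1 mL/kg. Systolic and diastolic pressure were followed up to 60 min. Data are means ± SEM of 5–6 rats, analysed by one-way ANOVA.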"}, "Rattus norvegicus [16]": {"test_system": "Rattus norvegicus", "experiment": "Hypotensive activity in normotensive Wistar rat assessed as reduction of diastolic blood pressure at 0.31 mg/kg, iv after 30 mins", "assay_type": "functional, Artery", "outline": "as §2"}, "Rattus norvegicus [17]": {"test_system": "Rattus norvegicus", "experiment": "Hypotensive activity in normotensive Wistar rat assessed as reduction of systolic blood pressure at 1.25 mg/kg, iv after 60 mins", "assay_type": "functional, Artery", "outline": "(§3)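 Male normotensive Wistar rats (170–350 g) anaesthetised with thiopental 75 mg/kg ip; right carotid artery cannulated with heparinised saline-filled polyethylene tubing for pressure recording. After a 5 min stabilisation, compound given into the caudal vein at 1 mL/kg. Systolic pressure is recorded at 0, 5, 10, 20, 30 and 60 min, and the data are reported as mean ± SEM of five to six animals, with one-way ANOVA.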"}, "Rattus norvegicus [18]": {"test_system": "Rattus norvegicus", "experiment": "Hypotensive activity in normotensive Wistar rat assessed as reduction of systolic blood pressure at 1.25 mg/kg, iv after 20 mins", "assay_type": "functional, Artery", "outline": "as §3"}}}
{"smiles": "COc1ccccc1N1CCN(CCCOc2cccc3c(=O)c4ccccc4oc23)CC1.Cl", "values": [{"measurement": "ED50", "setting": "Rattus norvegicus [1]", "value": 0.69, "unit": "mg/kg"}, {"measurement": "Activity", "setting": "Rattus norvegicus [2]", "value": 295.7, "unit": "bpm"}, {"measurement": "Activity", "setting": "Rattus norvegicus [3]", "value": 71.8, "unit": "ms"}, {"measurement": "Activity", "setting": "Rattus norvegicus [4]", "value": 20.3, "unit": "ms"}, {"measurement": "Activity", "setting": "Rattus norvegicus [5]", "value": 43.5, "unit": "ms"}, {"measurement": "Activity", "setting": "Rattus norvegicus [6]", "value": 306.7, "unit": "bpm"}, {"measurement": "Activity", "setting": "Rattus norvegicus [7]", "value": 69.8, "unit": "ms"}, {"measurement": "Activity", "setting": "Rattus norvegicus [8]", "value": 20.6, "unit": "ms"}, {"measurement": "Activity", "setting": "Rattus norvegicus [9]", "value": 43.2, "unit": "ms"}, {"measurement": "Activity", "setting": "Rattus norvegicus [10]", "value": 314.4, "unit": "bpm"}, {"measurement": "Activity", "setting": "Rattus norvegicus [11]", "value": 70, "unit": "ms"}, {"measurement": "Activity", "setting": "Rattus norvegicus [12]", "value": 20.4, "unit": "ms"}, {"measurement": "Activity", "setting": "Rattus norvegicus [13]", "value": 43, "unit": "ms"}, {"measurement": "Ki", "setting": "[14]", "value": 3.2, "unit": "µM"}, {"measurement": "Activity", "setting": "Rattus norvegicus [15]", "value": 111.7, "unit": "mmHg"}, {"measurement": "Activity", "setting": "Rattus norvegicus [16]", "value": 103.3, "unit": "mmHg"}]}
{"smiles": "COc1ccccc1N1CCN(CC(COc2cccc3c(=O)c4ccccc4oc23)OC(C)=O)CC1.Cl", "note": "(racemic)", "values": [{"measurement": "ED50", "setting": "Rattus norvegicus [1]", "value": 0.87, "unit": "mg/kg"}, {"measurement": "Activity", "setting": "Rattus norvegicus [2]", "value": 366.3, "unit": "bpm"}, {"measurement": "Activity", "setting": "Rattus norvegicus [3]", "value": 60, "unit": "ms"}, {"measurement": "Activity", "setting": "Rattus norvegicus [4]", "value": 19, "unit": "ms"}, {"measurement": "Activity", "setting": "Rattus norvegicus [5]", "value": 48, "unit": "ms"}, {"measurement": "Activity", "setting": "Rattus norvegicus [6]", "value": 369, "unit": "bpm"}, {"measurement": "Activity", "setting": "Rattus norvegicus [7]", "value": 60, "unit": "ms"}, {"measurement": "Activity", "setting": "Rattus norvegicus [8]", "value": 19, "unit": "ms"}, {"measurement": "Activity", "setting": "Rattus norvegicus [9]", "value": 48, "unit": "ms"}, {"measurement": "Activity", "setting": "Rattus norvegicus [10]", "value": 375, "unit": "bpm"}, {"measurement": "Activity", "setting": "Rattus norvegicus [11]", "value": 61.8, "unit": "ms"}, {"measurement": "Activity", "setting": "Rattus norvegicus [12]", "value": 19, "unit": "ms"}, {"measurement": "Activity", "setting": "Rattus norvegicus [13]", "value": 48, "unit": "ms"}, {"measurement": "Ki", "setting": "[14]", "value": 11.2, "unit": "µM"}, {"measurement": "Activity", "setting": "Rattus norvegicus [15]", "value": 93.2, "unit": "mmHg"}, {"measurement": "Activity", "setting": "Rattus norvegicus [17]", "value": 116.6, "unit": "mmHg"}, {"measurement": "Activity", "setting": "Rattus norvegicus [18]", "value": 117, "unit": "mmHg"}]}
{"smiles": "COc1ccccc1N1CCN(CC(O)COc2cccc3c(=O)c4ccccc4oc23)CC1.Cl", "note": "(racemic)", "values": [{"measurement": "ED50", "setting": "Rattus norvegicus [1]", "value": 0.88, "unit": "mg/kg"}, {"measurement": "Activity", "setting": "Rattus norvegicus [2]", "value": 303.3, "unit": "bpm"}, {"measurement": "Activity", "setting": "Rattus norvegicus [3]", "value": 68.4, "unit": "ms"}, {"measurement": "Activity", "setting": "Rattus norvegicus [4]", "value": 20.2, "unit": "ms"}, {"measurement": "Activity", "setting": "Rattus norvegicus [5]", "value": 42.8, "unit": "ms"}, {"measurement": "Activity", "setting": "Rattus norvegicus [6]", "value": 315.2, "unit": "bpm"}, {"measurement": "Activity", "setting": "Rattus norvegicus [7]", "value": 68.2, "unit": "ms"}, {"measurement": "Activity", "setting": "Rattus norvegicus [8]", "value": 19.8, "unit": "ms"}, {"measurement": "Activity", "setting": "Rattus norvegicus [9]", "value": 43.3, "unit": "ms"}, {"measurement": "Activity", "setting": "Rattus norvegicus [10]", "value": 341.2, "unit": "bpm"}, {"measurement": "Activity", "setting": "Rattus norvegicus [11]", "value": 69.7, "unit": "ms"}, {"measurement": "Activity", "setting": "Rattus norvegicus [12]", "value": 19.6, "unit": "ms"}, {"measurement": "Activity", "setting": "Rattus norvegicus [13]", "value": 44.3, "unit": "ms"}, {"measurement": "Ki", "setting": "[14]", "value": 7.6, "unit": "µM"}, {"measurement": "Activity", "setting": "Rattus norvegicus [16]", "value": 100.6, "unit": "mmHg"}]}
